# Calls of active or inactive are those of the source.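 How the source made its calls, unless noted: active means viability loss from added drug above about 55%, and viability with drug at most 40%, in both replicates (limit read from the data, passing the limit was not always enough); inconclusive means both conditions met in only one replicate; inactive means neither replicate meets both conditions.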
# Key:
# [1] = SK-BR-3 cell growth inhibitors, pilot screen, 24 h, human (AID 572;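 active means viability at or below 10% of carrier control in both of two separate runs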;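 further: compound exposure lasted between 18 and 24 h rather than exactly 24 h; 100% = carrier-treated control wells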); details: SK-BR-3 viability, CellTiter-Glo luminescence, at 10 µM, stronger effect = lower value
# [2] = HUVEC growth inhibition – cell-based, human, primary screen (AID 575;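 active means viability at or below 30% in both replicate assays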;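 further: 100% = median of untreated cell wells with 0.1% DMSO on each plate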); details: HUVEC proliferation, CellTiter-Glo luminescence, 72 h; at 10 µM; stronger effect = lower value
# Method in brief: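 Test system: primary human umbilical vein endothelial cells; medium: endothelial basal medium with 2% FBS plus growth supplements; dosing: 10 µM compound only; times: 72 h treatment at 37 °C; signal: CTG luminescence; read-out: % viability relative to median vehicle-well signal on each plate; control set: vehicle and MePR control wells; plate: 384-well, collagen-coated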
# [3] = growth inhibitors of H69AR lung tumor, primary screen, human, duplicate replicates (AID 580;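 active means viability at or under a set limit in both replicates, limit being median viability minus 3 SD, cut at about 48% in these data, passing the limit was not always enough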;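 further: 100% = mean luminescence of untreated wells and 0% = no signal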); details: H69AR lung tumor cells viability, ATP luminescence, 72 h; at 10 µM; stronger effect = lower value
# [4] = reversal of MRP1-mediated doxorubicin resistance, pilot screen, H69AR cells, doxorubicin co-treatment (AID 601); details: CellTiter-Glo, 72 h, at 10 µM; for differential viability (reversal): stronger effect = higher value
# [5] = 384-well plate pilot, post-Golgi transport modulator project, inhibition of yeast transport mutant growth (AID 636; in the data active means inhibition above about 31%); details: absorbance 615 nm, about 18 h, stronger effect = higher value
# [6] = growth suppression of yeast trafficking mutant, preliminary HTS, modulators of trafficking downstream of Golgi apparatus project, 1536-format plate, OD 615 nm (AID 637; in the data active means inhibition above about 30%); details: yeast transport mutant growth, absorbance 615 nm, 18 h; stronger effect = higher value
# [7] = H69AR cells + 2 uM doxorubicin, measured here: viability with 2 uM doxorubicin, stronger effect = lower value
# [8] = H69AR cells, compound alone cytotoxicity
SMILES,viability [1],viability [2],viability [3],differential viability (reversal) ([4]; H69AR cells + 2 uM doxorubicin),"viability [4, 7] [%]","viability [4, 8] [%]",inhibition [5],inhibition [6]
CCN(CCCc1ccccc1)CCCc1ccccc1,76% (inactive),77.6% (inactive),78.6% (inactive),-12.7% (inactive),91.2,78.6,2.34% (inactive),15% (inactive)
CCOc1nc(-c2ccccc2O)nc2ccccc12,68% (inactive),108% (inactive),100% (inactive),0.64% (inactive),99.5,100,1.23% (inactive),0.55% (inactive)
CC1=C(C(=O)N2CCOCC2)C(c2ccsc2)C2=C(CCCC2=O)N1 (stereo not drawn),96% (inactive),107% (inactive),90.4% (inactive),-0.065% (inactive),90.5,90.4,-2.47% (inactive),7.74% (inactive)
Cc1nc(C)n(C(C)CC(=O)O)n1 (stereo not drawn),103% (inactive),127% (inactive),103% (inactive),5.71% (inactive),97.2,103,-4% (inactive),1.27% (inactive)
CCOC(=O)/C=C1\SCC(=O)N1Cc1nnc(-c2ccccc2Br)o1,107% (inactive),97.5% (inactive),91.3% (inactive),3.01% (inactive),88.2,91.3,-7.81% (inactive),1.82% (inactive)
O=C(CCn1c(=O)c2ccccc2n(CC(=O)NCCC2=CCCCC2)c1=O)NCc1ccco1,99% (inactive),90.9% (inactive),92.2% (inactive),5.12% (inactive),87,92.2,-5.06% (inactive),-2.79% (inactive)
Cc1nc2scc(-c3ccco3)c2c(=O)n1/N=C/N(C)C,87% (inactive),76.1% (inactive),95.3% (inactive),2.7% (inactive),92.6,95.3,-4.86% (inactive),-4.73% (inactive)
COc1ccc(Nc2nc(Nc3ccc(OC)cc3)nc(-n3[nH]c(=O)c(C)c3C)n2)cc1,79% (inactive),92.8% (inactive),12.1% (active),1.18% (inactive),11,12.1,-4.32% (inactive),16.9% (inactive)
CC(OC(=O)CNC(=O)C12CC3CC(CC(C3)C1)C2)C(=O)Nc1ccc(N2CCOCC2)cc1 (stereo not drawn),121% (inactive),101% (inactive),97.2% (inactive),2.31% (inactive),94.8,97.2,-0.68% (inactive),-2.55% (inactive)
NS(=O)(=O)c1ccc(C(=O)O)cc1,92% (inactive),93.4% (inactive),99% (inactive),11.6% (inactive),87.5,99,5.45% (inactive),-5.33% (inactive)
COC(=O)c1ccc(C2C(C#N)=C(N)Oc3cc(C)n(C)c(=O)c32)cc1 (stereo not drawn),104% (inactive),95.5% (inactive),97.8% (inactive),2.3% (inactive),95.4,97.8,-0.82% (inactive),-3.23% (inactive)
Cn1cc(C(=O)NC2CCCCCCC2)c(=O)c2cc(S(=O)(=O)N3CCCC3)ccc21,76.5% (inactive),79.8% (inactive),90.9% (inactive),0.325% (inactive),90.6,90.9,-5.95% (inactive),-4.67% (inactive)
Cc1nc2ncnn2c(N2CCC(C(=O)NCC3CCCO3)CC2)c1Cc1ccccc1 (stereo not drawn),136% (inactive),97.1% (inactive),89.5% (inactive),-6.76% (inactive),96.3,89.5,-3.7% (inactive),-4.55% (inactive)
C(=N/n1c2ccccc2c2ccccc21)/c1ccco1,81% (inactive),77.9% (inactive),86.5% (inactive),-3.11% (inactive),89.6,86.5,-5.19% (inactive),0.49% (inactive)
CCOc1cc(C(=O)N(C)Cc2cc3ccccc3[nH]c2=O)cc(OCC)c1OCC,92% (inactive),107% (inactive),98.6% (inactive),2.04% (inactive),96.6,98.6,-7.43% (inactive),-4.18% (inactive)
CC(C)(C)NC(=O)CN(C(=O)C1CSC(=O)C1)c1ccc2c(c1)OCCO2 (stereo not drawn),92% (inactive),112% (inactive),91.5% (inactive),-1.13% (inactive),92.6,91.5,0.95% (inactive),-4.55% (inactive)
CCOC(=O)N1CCC(NC(=O)Cc2ccc(-n3c(=O)[nH]c4ccccc4c3=O)cc2)CC1,103% (inactive),97.6% (inactive),96.4% (inactive),7.9% (inactive),88.5,96.4,-5.06% (inactive),0% (inactive)
Cn1c(C(=O)OCC(=O)NCC2CCCO2)cc2sccc21 (stereo not drawn),85% (inactive),113% (inactive),92.7% (inactive),3.19% (inactive),89.6,92.7,-9.04% (inactive),2.9% (inactive)

SMILES,viability [1],viability [2],viability [3],differential viability (reversal) ([4]; H69AR cells + 2 uM doxorubicin),"viability [4, 7] [%]","viability [4, 8] [%]",inhibition [5],inhibition [6]
Cn1c(=O)c2c(nc(CN3CCCCC3)n2CCCc2ccccc2)n(C)c1=O,122% (inactive),103% (inactive),81.7% (inactive),0.72% (inactive),81,81.7,-1.3% (inactive),6.23% (inactive)
COc1ccc(-c2noc(CCN3C(=O)c4ccccc4C3=O)n2)cc1OC,140% (inactive),105% (inactive),93.9% (inactive),17.8% (inactive),76.1,93.9,-4.03% (inactive),-1.15% (inactive)
Cc1ccc(Cn2nnc(C(=O)Nc3cccc(C)c3C)c2N)cc1,97% (inactive),63.1% (inactive),86.2% (inactive),-7.94% (inactive),94.1,86.2,-6.1% (inactive),-2.3% (inactive)
CNC(=O)CSc1nc2c(c(=O)n(C)c(=O)n2C)n1Cc1ccc(C)cc1,100% (inactive),92.4% (inactive),96.2% (inactive),16.2% (inactive),79.9,96.2,-2% (inactive),-7.45% (inactive)
Cc1c(NC(=O)CCc2ccc(S(=O)(=O)N3CCOCC3)cc2)c(=O)n(-c2ccccc2)n1C,93% (inactive),109% (inactive),100% (inactive),10.3% (inactive),89.8,100,-3.77% (inactive),-8.2% (inactive)
Cc1ccc(S(=O)(=O)N2CCN(S(=O)(=O)N(C)C)CC2)cc1,123% (inactive),107% (inactive),103% (inactive),8.38% (inactive),94.7,103,-3.15% (inactive),-4.68% (inactive)
CCOC(=O)c1ccc(NC(=O)CSC2=NC(=O)C(CC)C(=O)N2)cc1 (stereo not drawn),94% (inactive),65.8% (inactive),105% (inactive),22.1% (inactive),83.3,105,0.78% (inactive),-2.3% (inactive)
N#CC1=C(N)N(c2ccc(Oc3ccccc3)cc2)C(=O)C1,130% (inactive),106% (inactive),90.2% (inactive),8.2% (inactive),82,90.2,-5.62% (inactive),0.48% (inactive)
COc1ccc2nc(S(=O)Cc3ncc(C)c(OC)c3C)[nH]c2c1 (stereo not drawn),88% (inactive),71.1% (inactive),80.8% (inactive),-13.3% (inactive),94.1,80.8,-1.69% (inactive),-2.5% (inactive)
COc1ccc(-c2nc(C)sc2CC(=O)O)cc1,100% (inactive),103% (inactive),95.8% (inactive),2.46% (inactive),93.3,95.8,-2.21% (inactive),1.31% (inactive)
O=C(Nc1ccc(Cl)cc1C(=O)O)c1ccc2c(c1)C(=O)N(Cc1ccco1)C2=O,72% (inactive),86.6% (inactive),93.3% (inactive),8.62% (inactive),84.7,93.3,-8.49% (inactive),0.48% (inactive)
CCOC(=O)N1CCN(C(=O)c2ccc3c(=O)n(Cc4ccc(OC)cc4)c(=S)[nH]c3c2)CC1,99% (inactive),64.6% (inactive),72.5% (inactive),47.4% (inactive),25.1,72.5,-0.13% (inactive),-5.08% (inactive)
O=S(=O)(NCC1CCCO1)c1ccc2c(c1)OCCO2 (stereo not drawn),128% (inactive),98% (inactive),97.6% (inactive),0.805% (inactive),96.8,97.6,0.41% (inactive),-5.48% (inactive)
CC(=O)OC(C(=O)NC1CCCCC1)c1ccncc1 (stereo not drawn),88% (inactive),98% (inactive),109% (inactive),21.3% (inactive),87.7,109,-0.14% (inactive),-0.48% (inactive)
Cn1c(=O)[nH]c(=O)c2c1nc(N1CCc3ccccc3C1)n2CCSc1nc2ccccc2s1,72% (inactive),79.5% (inactive),75.2% (inactive),1.51% (inactive),73.7,75.2,-5.48% (inactive),2.9% (inactive)
CC(C(=O)NC(=O)NC1CCCCC1)N1CCN(c2ccccn2)CC1 (stereo not drawn),96% (inactive),95.6% (inactive),104% (inactive),14.7% (inactive),88.9,104,-2.4% (inactive),-3.27% (inactive)
CC1(C)CC(=O)C2=C(C1)N(CC1CCCO1)C(=O)C2(O)C(F)(F)F (stereo not drawn),98% (inactive),97.5% (inactive),101% (inactive),3.08% (inactive),97.7,101,-5.95% (inactive),-6.36% (inactive)
CN(C)c1ccc(NC(=O)Nc2cccc(Cl)c2)cc1,83% (inactive),99.9% (inactive),88.7% (inactive),3.98% (inactive),84.7,88.7,-6.71% (inactive),4.55% (inactive)

# Source: PubChem BioAssay
